# The entries come from a sample that favours hits as a whole.
# Fibroblast inh = blocks proliferation of human lung fibroblasts; LL 47 human lung fibroblast viability, ATP luminescence; hits give low values; viability, % at 10 µM; hit rate 1.1% among 85,000; AID 719;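 active = viability at or below 50% in the single dose screen; inactive = viability above 50%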;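 also: compound exposure lasted 72 h before the ATP readout; 100% = median luminescence of untreated cell-only wells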
#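 Assay system: human lung fibroblast line LL 47, low passage. Input: 1,150 fibroblasts seeded per well. Times: overnight cell rest, 72 h compound treatment at 37 °C. Evaluation: % viability of median cell-only signal. Technique: luminescent ATP detection, CellTiter-Glo. Control set: cell-only wells, no compound.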
# H69AR growth 86K = blocks growth of human H69AR lung tumor cells. H69AR lung tumor viability, ATP luminescence, 72 h; hits give low values. viability, % at 10 µM. hit rate 6% among 85,000. AID 598;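 active = viability at or below 40%; inactive = viability above 40%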;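 also: multidrug resistant small cell line overexpressing MRP-1 efflux transporter; 100% = mean luminescence of untreated control wells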
# bCat KO growth = beta-catenin-lacking colon tumor cell growth suppression; HCT116 beta-catenin knockout viability, CellTiter-Glo, 60 h; hits give low values; viability, % at 10 µM; AID 818; hit rate 1.5% among 140,000;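 active = viability at or under a set limit, the compound median less 4 SD, cut at about 6% in these data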;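 also: 0% = Hyamine 1622 control at 20 µM and 100% = untreated cell control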
# HUVEC prolif 384 = inhibitors of human endothelial cell proliferation; HUVEC proliferation, CellTiter-Glo luminescence, 72 h; hits give low values; viability, % at 10 µM (by protocol); hit rate 1.1% among 86,000; AID 648;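 active = viability at or below 30%; inactive = viability above 30%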;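 also: 100% = median luminescence of DMSO-only cell control wells on each plate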
# PTEN del growth = growth suppressors of cells with PTEN tumor suppressor deletion. HCT116 PTEN-null viability, CellTiter-Glo, 60 h; hits give low values. viability, % at 10 µM. hit rate 1.2% among 140,000. AID 827;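 active = viability at or below a set limit, 4 SD under the median of all tested compounds, cut at about 3.7% in these data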;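 also: PTEN knockout HCT116 line with beta catenin targeted HCT116 as companion control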
# Numbers without * were called inactive; · = not tested or not shown.
SMILES,Fibroblast inh,H69AR growth 86K,bCat KO growth,HUVEC prolif 384,PTEN del growth
COc1ccc(OC)c(NC(=O)CSc2nnc(CNC(=O)COc3ccc(Cl)cc3)o2)c1,108,109,100,102,99
COc1cc(C(=O)O/N=C2\C=CC(=O)C=C2C)cc(OC)c1OC,·,·,29,·,27
CCN1CCN(c2cc(-c3ccccc3)nc3cc(-c4cccc(F)c4)nn23)CC1,90,41,1.2*,22*,1.4*
CCCCN(C(=O)CN1CCOCC1)c1c(N)n(CC(C)C)c(=O)[nH]c1=O,·,·,92,·,102
N#CC1=C(SCC(=O)c2ccc(Br)cc2)NC2=C(C(=O)CCC2)C1c1ccco1 (configuration not stated),57,17*,20,51,20
Cn1c(-c2ccc3c(c2)OCO3)cnc1NCc1ccccc1,87,24*,75,65,79
O=S(=O)(c1ccc(Cl)s1)N1CCCc2cccc(O)c21,·,·,86,·,71
Nn1c(SCC(=O)NC2CCCCC2)nnc1-c1ccc(Cl)cc1,103,100,92,116,89
O=C(CN(C(=O)CCC(=O)Nc1ccccn1)c1ccc2c(c1)OCCO2)NCCc1ccccc1,90,7.0*,66,68,50
COc1ccc(-c2coc3c(CN4CCCCC4)c(O)c(CN4CCCCC4)c(O)c3c2=O)cc1,85,7.2*,1.4*,85,1.6*
C/C(=N/NC(=O)c1ccoc1C)c1ccc(NC(=O)c2ccncc2)cc1,·,·,85,·,85
Cc1ccc(NC(=O)CSc2nc(O)c(Cc3ccccc3)c(=O)n2-c2ccccc2)cc1,·,·,96,·,101
CC(Sc1nnc(-c2ccccc2Br)n1-c1cccc(C(F)(F)F)c1)C(N)=O (configuration not stated),·,·,82,·,90
Oc1ccc(CN2CCc3ccccc3C2)c2cccnc12,13*,38*,2.1*,44,1.7*
CCOc1ccc(/C=C/C(=O)c2cc(Br)ccc(=O)c2O)cc1,·,·,9,·,9
CCOC(=O)C1=C(N)OC(CCl)=C(C#N)C1c1ccsc1 (configuration not stated),·,·,83,·,90
O=C(NNC(=S)NC1CCCCC1)c1sc2ccccc2c1Cl,·,·,80,·,93
COC(=O)C1=C(Nc2ccc(C)cc2)C=C(C)C(C(=O)OC)C1c1ccc(OC)cc1 (configuration not stated),62,24*,29,67,29
O=C(CN1/C(=C(/O)c2ccccc2)C(=O)c2ccccc2S1(=O)=O)c1ccccc1,94,28*,65,87,63
C/C(=N/NC(=O)c1ccc(Br)o1)c1cccc(NC(=O)c2ccc(C)o2)c1,·,·,65,·,66
C=CCn1c(SCc2c(C)noc2C)nc2cc(C(=O)O)ccc2c1=O,85,94,27,47,31
COc1ccc(-c2csc(NC(=O)CSc3nc(SC)ns3)n2)cc1,·,·,72,·,74
Cc1cc(C(=O)CSc2nc3ccccc3n2CCC#N)c(C)n1Cc1cccs1,80,17*,81,71,83
COc1ccc2c(c1)C(=O)[C@@H](O)[C@H](c1ccc(OC)c(Br)c1)O2,·,·,11,·,11
c1cncc(Nc2nc(-c3ccncc3)cs2)c1,97,61,92,85,85
SMILES,Fibroblast inh,H69AR growth 86K,bCat KO growth,HUVEC prolif 384,PTEN del growth
Cc1nnc(SCC(=O)N2c3ccccc3CC2C)[nH]c1=O (configuration not stated),·,·,85,·,96
COC(C(=O)NC(C(C)C)C(C)C)c1ccccc1 (configuration not stated),·,·,101,·,96
COc1ccc(C(=O)COC(=O)c2ccc(NC(=O)c3ccccc3)cc2)cc1,·,·,1.1*,·,33
O=C(CC1(O)C(=O)N(Cc2ccc3c(c2)OCO3)c2ccccc21)c1ccccc1 (configuration not stated),·,14*,15,84,13
Nc1nc(CSCCO)nc(Nc2ccc(F)cc2)n1,97,99,97,101,96
COc1ccc(C(=O)OC2CCN(c3ncc(C(F)(F)F)cc3Cl)CC2)cc1,·,·,3.4*,·,57
Fc1ccc(CNc2ncnc3c2cnn3-c2ccccc2)cc1,88,37*,104,86,100
CCCCOP(=O)(OCCCC)C(Nc1ccccc1)c1ccc2c(c1)OCO2 (configuration not stated),·,·,39,·,35
O=C(Oc1ccnc2cc(Cl)ccc12)N1CCCCCC1,88,26*,60,114,60
CCCCCCc1cc2cc(C(=O)NCc3ccccc3)c(=N)oc2cc1O,86,60,99,96,94
C=CCc1cccc(/C=N/NC(=O)CNc2cccc3ccccc23)c1O,·,·,3.2*,·,1.8*
Cc1cc(Cl)ccc1OCc1nc(-c2ccc(O)cc2)n[nH]1,111,22*,92,72,88
CC(C)Cn1c(=O)c2ccccc2n2c(SCC(=O)N3c4ccccc4CC3C)nnc12 (configuration not stated),·,·,87,·,88
O=C(COc1ccc(Cl)cc1Br)NC(=O)NCc1ccccc1,·,·,92,·,90
Cc1ccc(C(=O)c2coc3c2C(=O)C(=O)c2ccccc2-3)cc1,47*,1.8*,1.8*,3.5*,1.4*
COC(=O)CSc1nc(-c2cccs2)ccc1C#N,96,37*,74,100,86
CCn1cc(C(=O)NCc2cccnc2)c(=O)c2cc(F)c(N3CCN(C(=O)c4ccco4)CC3)cc21,102,35*,82,107,72
Cn1nc(-c2ccc(C(=O)Nc3cccnc3)cc2)c2ccccc2c1=O,107,85,98,96,94
Cc1nn(C(=O)CNS(=O)(=O)c2ccccc2)c(C)c1Sc1ccc(Cl)cc1,·,·,77,·,77
CCC(C)n1c(SCC(=O)Nc2cc(C(C)(C)C)nn2-c2ccccc2)nc2ccccc2c1=O (configuration not stated),·,·,47,·,48
Cc1c(CCOC(=O)C23CC4CC(CC(C)(C4)C2)C3)sc[n+]1Cc1ccccc1,·,·,2.9*,·,5
CCOC(=O)c1ccccc1NC(=O)Cn1c(=O)n(Cc2ccccc2)c(=O)c2c(C)c(C)sc21,·,·,81,·,76
CCOc1ccc(C(=O)NC(=S)Nc2ccc(NC(=O)c3ccco3)c(C)c2)cc1[N+](=O)[O-],·,·,92,·,79
Nc1cc(CN2C(=O)c3ccccc3C2=O)cc(Cl)c1O,101,34*,83,95,94
FC(F)(F)c1ccc(Cl)c(N/N=C/c2ccc(N3CCOCC3)s2)c1,·,·,87,·,78
O=c1oc2ccccc2c(Nc2ccc(O)cc2)c1[N+](=O)[O-],99,81,48,97,58
COc1ccc(OC)c(NC(=O)COC(=O)CSc2ccc(Cl)cc2)c1,·,·,98,·,94
CCC(C)(C)n1nnnc1C(c1ccc(O)c(OC)c1)N1CCc2ccccc2C1 (configuration not stated),87,34*,95,94,89
COc1ccc(C2CC(c3c(O)cc(C)oc3=O)=NCCS2)c(OC)c1 (configuration not stated),48*,24*,10,48,9
